The target in test [1] is Matrix metalloproteinase-9 (Homo sapiens, UniProt P14780). In words: Inhibition of recombinant human MMP9 catalytic domain (Phe107 to Pro449 residues) expressed in Escherichia coli cells using Mca-Pro-Leu-Gly-Leu-Dpa-Ala-Arg-NH2/TQ3-GABA-Pro-Cha-Abu-Smc-His-Ala-Dab(6'-TAMRA)-Ala-Lys-NH2 as fluorogenic substrate preincubated for 15 mins followed by substrate addition measured after 2 to 4 hrs by fluorometric assay. The essentials: (§1)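 Commercial catalytic domain in Tris·HCl 50 mM pH 7.5, NaCl 150 mM, CaCl₂ 1 mM, ZnCl₂ 1 µM, 0.05% Brij-35, 1% DMSO. Inhibitor was tested at six concentrations (1 nM–100 µM), diluted from 10 mM DMSO stocks, and pre-incubated with enzyme for 15 min at room temperature. OmniMMP substrate (2.5 µM final) or OmniMMP RED substrate (1 µM final) was then added and incubated 2–4 h at 37°C. Fluorescence read at ex 340/em 405 or ex 545/em 572. Percent inhibition calculated versus no-inhibitor wells. Run in triplicate; IC50 given as mean ± SEM of ≥2 independent experiments.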

A further test addresses Neutrophil collagenase (Homo sapiens, UniProt P22894). Put plainly: Inhibition of recombinant human MMP8 catalytic domain (Phe99 to Gln269 residues) expressed in Escherichia coli cells using Mca-Pro-Leu-Gly-Leu-Dpa-Ala-Arg-NH2/TQ3-GABA-Pro-Cha-Abu-Smc-His-Ala-Dab(6'-TAMRA)-Ala-Lys-NH2 as fluorogenic substrate preincubated for 15 mins followed by substrate addition measured after 2 to 4 hrs by fluorometric assay. Summed up: as §1

Test [2] deals with 72 kDa type IV collagenase (Homo sapiens, UniProt P08253). Put plainly: Inhibition of recombinant human MMP2 catalytic domain (Tyr110 to Asp452 residues) expressed in yeast cells using Mca-Pro-Leu-Gly-Leu-Dpa-Ala-Arg-NH2/TQ3-GABA-Pro-Cha-Abu-Smc-His-Ala-Dab(6'-TAMRA)-Ala-Lys-NH2 as fluorogenic substrate preincubated for 15 mins followed by substrate addition measured after 2 to 4 hrs by fluorometric analysis. Format: biochemical. Summed up:
as §1

Another test concerns the target Collagenase 3 (Homo sapiens, UniProt P45452). In words: Inhibition of recombinant human MMP13 catalytic domain (Tyr104 to Asn274 residues) expressed in Escherichia coli cells using Mca-Pro-Leu-Gly-Leu-Dpa-Ala-Arg-NH2/TQ3-GABA-Pro-Cha-Abu-Smc-His-Ala-Dab(6'-TAMRA)-Ala-Lys-NH2 as fluorogenic substrate preincubated for 15 mins followed by substrate addition measured after 2 to 4 hrs by fluorometric assay.

Neutrophil collagenase, sequence (P22894 whole entry, the tested form may be a part): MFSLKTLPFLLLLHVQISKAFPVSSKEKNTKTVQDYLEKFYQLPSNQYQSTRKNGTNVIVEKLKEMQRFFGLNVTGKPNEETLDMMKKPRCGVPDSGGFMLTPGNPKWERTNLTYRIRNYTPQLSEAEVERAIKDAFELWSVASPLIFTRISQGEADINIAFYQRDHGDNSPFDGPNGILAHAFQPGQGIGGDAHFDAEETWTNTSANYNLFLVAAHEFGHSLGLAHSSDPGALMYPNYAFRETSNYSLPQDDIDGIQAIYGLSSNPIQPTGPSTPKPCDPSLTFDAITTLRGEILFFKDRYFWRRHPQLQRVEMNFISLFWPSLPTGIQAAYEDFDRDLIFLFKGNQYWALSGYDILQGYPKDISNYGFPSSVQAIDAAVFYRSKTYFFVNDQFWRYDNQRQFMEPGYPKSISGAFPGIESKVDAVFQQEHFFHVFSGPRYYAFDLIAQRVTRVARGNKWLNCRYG
Matrix metalloproteinase-9, sequence (P14780 whole entry, the tested form may be a part): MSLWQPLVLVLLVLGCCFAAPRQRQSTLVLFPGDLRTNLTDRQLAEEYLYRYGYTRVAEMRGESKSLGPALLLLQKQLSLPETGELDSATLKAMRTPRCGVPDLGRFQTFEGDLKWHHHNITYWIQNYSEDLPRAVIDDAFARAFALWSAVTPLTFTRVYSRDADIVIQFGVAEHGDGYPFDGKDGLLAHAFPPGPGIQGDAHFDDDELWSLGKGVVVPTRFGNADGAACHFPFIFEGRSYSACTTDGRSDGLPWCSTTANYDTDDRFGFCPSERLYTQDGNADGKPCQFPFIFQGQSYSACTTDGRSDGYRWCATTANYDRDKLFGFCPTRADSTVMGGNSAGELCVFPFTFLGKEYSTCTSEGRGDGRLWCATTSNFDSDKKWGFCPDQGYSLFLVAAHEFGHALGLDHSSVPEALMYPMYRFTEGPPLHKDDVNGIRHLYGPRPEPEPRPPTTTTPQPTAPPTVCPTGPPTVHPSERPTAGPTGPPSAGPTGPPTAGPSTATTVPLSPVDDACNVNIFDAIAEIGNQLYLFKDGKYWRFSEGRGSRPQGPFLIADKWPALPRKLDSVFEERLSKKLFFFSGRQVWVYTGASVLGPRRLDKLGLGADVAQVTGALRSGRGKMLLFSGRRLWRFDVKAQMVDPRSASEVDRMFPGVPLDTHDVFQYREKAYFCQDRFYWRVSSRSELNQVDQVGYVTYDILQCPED
72 kDa type IV collagenase, sequence (P08253 whole entry, the tested form may be a part): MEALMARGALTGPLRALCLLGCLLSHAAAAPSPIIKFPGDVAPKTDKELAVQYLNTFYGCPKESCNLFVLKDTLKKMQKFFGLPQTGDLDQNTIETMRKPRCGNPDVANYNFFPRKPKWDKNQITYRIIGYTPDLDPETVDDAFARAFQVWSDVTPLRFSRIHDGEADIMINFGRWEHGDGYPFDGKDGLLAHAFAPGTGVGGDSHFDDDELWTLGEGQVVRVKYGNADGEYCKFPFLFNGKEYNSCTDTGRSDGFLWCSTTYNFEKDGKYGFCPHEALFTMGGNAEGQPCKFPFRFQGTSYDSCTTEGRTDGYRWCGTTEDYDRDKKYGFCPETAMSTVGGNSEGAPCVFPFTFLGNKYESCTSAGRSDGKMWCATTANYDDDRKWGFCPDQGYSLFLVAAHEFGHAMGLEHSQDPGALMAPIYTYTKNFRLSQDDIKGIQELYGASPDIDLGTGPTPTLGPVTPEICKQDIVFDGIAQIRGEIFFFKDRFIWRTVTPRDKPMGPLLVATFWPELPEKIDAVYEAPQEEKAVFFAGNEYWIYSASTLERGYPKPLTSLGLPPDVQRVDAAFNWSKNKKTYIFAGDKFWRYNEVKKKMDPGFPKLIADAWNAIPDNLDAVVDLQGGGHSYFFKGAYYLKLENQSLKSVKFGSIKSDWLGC

A word on the IC50: it is the point on the concentration scale where inhibition reaches its midpoint. Regarding `COc1ccc(/C=C/C(=O)Nc2cccc(-c3nc4ccccc4[nH]3)c2)cc1`, the half-maximal inhibitory concentration (IC50) in test [1] is > 100 µM; at Neutrophil collagenase, > 100 µM; in test [2], 48 µM; at Collagenase 3 it was 52 µM.
As for `O=[N+]([O-])c1cccc(-c2nc3ccc(Br)cc3[nH]2)c1`, the concentration for half-maximal inhibition (IC50) in test [1] was > 100 µM; on Neutrophil collagenase, > 100 µM; in test [2] it was > 100 µM; at Collagenase 3, 47 µM.
Take `O=C(Nc1ccc(-c2nc3ccccc3[nH]2)cc1)c1ccccc1`: the IC50 in test [1] amounted to 16 µM; on Neutrophil collagenase, 28 µM; in test [2], 6.5 µM; at Collagenase 3, 7.5 µM.
The corresponding values for `COC(=O)c1ccc(-c2nc3ccc(Br)cc3[nH]2)cc1` are 20.7 µM, 26.3 µM, 9 µM and 19 µM.
Turning to `O=C(Nc1ccc(-c2nc3ccc(Br)cc3[nH]2)cc1)c1ccccc1`, the half-inhibitory concentration (IC50) in test [1] was 32 µM; at Neutrophil collagenase it was 50 µM; in test [2], 6.42 µM; on Collagenase 3, 3.9 µM.
The matching figures for `O=C(CCc1ccccc1)Nc1ccc(-c2nc3ccc(Br)cc3[nH]2)cc1`: 11.5 µM, 8 µM, 7 µM and 6.5 µM.
Turning to `Cc1ccc2nc(-c3cccc(NC(=O)CCc4ccccc4)c3)[nH]c2c1`, the IC50 in test [1] is 26.6 µM; at Neutrophil collagenase, 32 µM; in test [2] it was 31 µM; on Collagenase 3 it was > 100 µM.
The corresponding values for `O=C(CCCc1ccccc1)Nc1ccc(-c2nc3ccccc3[nH]2)cc1` are > 100 µM, > 100 µM, 96 µM and 50 µM.
The corresponding values for `Cc1ccc2oc(-c3ccc(NC(=O)c4ccc([N+](=O)[O-])cc4)cc3)nc2c1` are 20 µM, 14.7 µM, 15.9 µM and 11 µM.
